This is a sample that favours compounds with a hit; in the whole collection about 2.3% have one here.
TRPC4 block – inhibitors of mouse TRPC4 channel, primary screen, Fluo4 calcium, HEK293 TRPC4beta/mu-opioid cells; Short transient receptor potential channel 4 (Mus musculus), Q9QUQ5; DAMGO-evoked Fluo4 calcium flux; active compounds read low; B-score at 10 µM; 300,000 tested, 0.39% active;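 active = B-score over 3 SD under the library average, no early fluorescence shift, positive overall ratio signal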
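Material: HEK293 cells with stable TRPC4beta plus mu-opioid receptor expression / Probe or stimulus: DAMGO in two steps, submaximal then maximal / Compound: single concentration per test compound / Technique: kinetic Fluo4 fluorescence imaging of calcium influx / Read-out: per-well B score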
TRPC4 agonist – activators of mouse TRPC4 channel, primary screen, Fluo4 calcium, HEK293 TRPC4beta/mu-opioid cells | Short transient receptor potential channel 4 (Mus musculus), Q9QUQ5 | Fluo4 calcium fluorescence; active compounds read high | B-score at 10 µM | 310,000 tested, 0.49% active;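 active = B-score above 5 SD of library B-scores, and initial fluorescence ratio not above library mean plus 5 SD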;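 note: positive B-score marks a calcium rise read as TRPC4 activation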
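Material: TRPC4beta and mu-opioid receptor HEK293 stable cells | Incubation: 45 min room-temperature Fluo4 loading, 110 s read | Detection: Kinetic Fluo4 calcium fluorescence | Measure: Integrated baseline-normalised fluorescence ratio, converted to per-well B score | Benchmarks: Low control buffer alone, high control maximal DAMGO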
TRPC6 inhibitor – mouse TRPC6 channel inhibitors, primary screen, cell-based, HEK293, membrane potential dye; Short transient receptor potential channel 6 (Mus musculus), Q61143; ACh-evoked depolarization; active compounds read low; B-score at 10 µM; 310,000 tested, 1.1% active; AID 2553, 2010;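 active = B-score under library mean minus 3 SD, initial fluorescence not abnormally high, positive integrated signal ratio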;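 note: B-score derived from integrated fluorescence ratio over the kinetic read; more negative B-score means stronger inhibition of depolarization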
Target sequence (Q61143 whole entry, looked up): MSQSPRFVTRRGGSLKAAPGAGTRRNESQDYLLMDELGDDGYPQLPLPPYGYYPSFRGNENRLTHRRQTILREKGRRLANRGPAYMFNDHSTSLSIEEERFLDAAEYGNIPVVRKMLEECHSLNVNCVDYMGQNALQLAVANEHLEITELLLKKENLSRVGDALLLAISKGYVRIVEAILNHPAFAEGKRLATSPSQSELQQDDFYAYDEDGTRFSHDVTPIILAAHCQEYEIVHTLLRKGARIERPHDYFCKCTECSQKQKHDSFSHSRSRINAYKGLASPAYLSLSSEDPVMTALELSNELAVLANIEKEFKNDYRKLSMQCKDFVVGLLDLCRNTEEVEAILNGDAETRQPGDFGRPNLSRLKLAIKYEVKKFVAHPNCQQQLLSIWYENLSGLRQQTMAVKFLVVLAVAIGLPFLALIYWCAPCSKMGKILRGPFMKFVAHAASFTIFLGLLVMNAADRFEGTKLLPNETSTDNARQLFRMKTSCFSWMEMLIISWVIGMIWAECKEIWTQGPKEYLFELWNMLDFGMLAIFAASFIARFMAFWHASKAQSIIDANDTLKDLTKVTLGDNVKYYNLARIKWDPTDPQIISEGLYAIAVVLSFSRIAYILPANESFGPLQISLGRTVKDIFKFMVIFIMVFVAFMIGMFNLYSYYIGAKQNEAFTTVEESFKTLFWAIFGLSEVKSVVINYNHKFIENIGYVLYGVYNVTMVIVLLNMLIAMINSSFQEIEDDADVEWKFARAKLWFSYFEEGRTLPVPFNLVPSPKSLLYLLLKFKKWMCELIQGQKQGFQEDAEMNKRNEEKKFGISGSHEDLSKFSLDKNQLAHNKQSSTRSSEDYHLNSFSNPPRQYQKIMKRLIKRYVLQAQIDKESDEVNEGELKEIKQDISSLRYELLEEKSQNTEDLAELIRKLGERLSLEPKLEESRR
TRPC6 act – mouse TRPC6 channel activators, primary screen, cell-based, HEK293, membrane potential dye | Short transient receptor potential channel 6 (Mus musculus), Q61143 | HEK293-TRPC6 membrane potential dye fluorescence; active compounds read high | B-score at 10 µM | 310,000 tested, 0.13% active | AID 2550, 2010;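 active = B-score of the integrated fluorescence ratio above library mean plus 3 SD, and starting fluorescence ratio within library mean plus 5 SD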;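 note: higher score means more depolarization so channel activation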
TRPC4 PAM – positive allosteric modulators of TRPC4, primary screen, cell-based, mouse TRPC4beta, HEK293 mu-opioid, Fluo-4 calcium | DAMGO EC20, Fluo-4 Ca2+ flux; active compounds read high | AID 2227, 2009 | B-score at 10 µM | 310,000 tested, 0.42% active;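 active = B-score of calcium response area above 5 SD of library B-scores, with initial fluorescence ratio within 5 SD of library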
TRPC4 spec 2 – second check of whether TRPC6 inhibitors also affect mouse TRPC4; shares compounds with TRPC6 inhibitor; HEK293 TRPC4/MOR, membrane potential dye fluorescence; channel activated by saturating DAMGO dose; inhibition, % at 10 µM; 920 tested, 42% active; AID 2776;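 active = compounds whose fluorescence signal differed from control wells by over 3 SD, either direction, in both duplicate plates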
TRPC4 spec – mouse TRPC4 modulation by TRPC6 hits, confirmation, selectivity assay for TRPC6 inhibitor project, cell-based, HEK293 TRPC4/mu-opioid, membrane potential dye; shares compounds with TRPC6 inhibitor; membrane potential fluorescence; activity change, negative = inhibition, % at 10 µM; 920 tested, 61% active; AID 2777, 2010;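 active = rise or fall in signal beyond 3 SD of buffer-only wells in both replicate plates, either sign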;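 note: integrated kinetic ratio of fluorescence range over baseline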
HEK293 MPD ctr 2-1 – nonspecific membrane potential effects, parental HEK293, confirmation, counter-screen for TRPC6 inhibitor project, cell-based, second counter screen | shares compounds with TRPC6 inhibitor | AID 2779, 2010 | 920 tested, 31% active | signal change vs control, % at 10 µM | parental HEK293 membrane potential dye fluorescence; maximal acetylcholine challenge after compound addition;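 active = membrane potential signal moving either way by over 3 SD of the maximum-effect control, in both duplicate plates, meaning non-specific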
HEK293 MPD ctr-1 – membrane potential modulation in parental HEK293, confirmation, counter-screen for TRPC6 inhibitor project, cell-based; AID 2780, 2010; shares compounds with TRPC6 inhibitor; membrane potential signal change, % at 10 µM; 920 tested, 60% active; parental HEK293 membrane potential dye fluorescence;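 active = membrane potential signal shifting up or down by more than 3 SD of buffer-only wells, on both duplicate plates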
HEK293 MPD ctr-2 – parental HEK293 membrane potential modulation, confirmation, counter-screen for TRPC6 modulator project, cell-based. membrane potential dye fluorescence. 2,400 tested, 51% active. AID 488924, 2010. shares compounds with TRPC6 inhibitor. membrane potential signal change, % at 10 µM;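 active = membrane potential signal moves up or down beyond 5 SD from buffer-only wells, on both duplicate plates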
HEK293 MPD ctr 2-2 – second check of TRPC6 modulator effects in parental HEK293 cells. shares compounds with TRPC6 inhibitor. membrane potential dye fluorescence; after compound, maximal acetylcholine stimulation. inhibition, % at 10 µM. 2,400 tested, 14% active. AID 488926;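 active = membrane potential signal drops by more than 5 SD from the mean control signal, in both duplicate plates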
TRPC4 ctr mod – TRPC4 modulation by TRPC6 hit compounds, confirmation, selectivity assay for TRPC6 modulator project, cell-based, HEK293 TRPC4/mu-opioid, membrane potential dye, mouse | 2,400 tested, 69% active | percent change from control (negative = decrease, positive = increase), % at 10 µM | membrane potential fluorescence | shares compounds with TRPC6 inhibitor;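 active = membrane potential signal moved up or down beyond 5 SD of buffer control wells, in both duplicate plates, actives on both sides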
TRPC4 ctr inh 2 – mouse TRPC4 off-target activity of TRPC6 modulators, second screen; shares compounds with TRPC6 inhibitor; HEK293 TRPC4/mu-opioid, membrane potential dye fluorescence; stimulated with maximal-effect DAMGO; inhibition, % at 10 µM; 2,400 tested, 55% active;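 active = drop in membrane potential signal beyond 5 SD of the control wells in both duplicate plates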;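 note: TRPC4 counter screen for TRPC6 hits run under conditions tuned for TRPC6 not TRPC4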
TRPC6 block conf – mouse TRPC6 channel inhibitors, confirmation, HEK293 cells, membrane potential dye, duplicate | shares compounds with TRPC6 inhibitor | ACh-evoked depolarization | inhibition, % at 10 µM | 3,300 tested, 43% active;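 active = fluorescence ratio falls more than 5 SD below the full-stimulation control mean, in both duplicate runs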;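 note: integrated fluorescence ratio of peak minus minimum over baseline after agonist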
TRPC6 act conf – mouse TRPC6 channel activators, confirmation, HEK293 cells, membrane potential dye, duplicate; shares compounds with TRPC6 inhibitor; HEK293-TRPC6 membrane potential dye fluorescence, FDSS; 2,800 tested, 11% active; activation, % at 10 µM;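 active = ratio signal rise beyond 5 SD above unstimulated control wells' mean, seen in both duplicate runs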
Of the large screens only hits and unclear results are named; the others gave an inactive call (follow-up assays come after a bar, where shown); ! = a repeat was not active.

O=C(CCc1cccc(Cl)c1)N1CCCC(Nc2ccccc2)C1 (stereo unspecified)	TRPC6 inhibitor -8.55 | TRPC4 spec 2 inactive | TRPC4 spec inactive | HEK293 MPD ctr 2-1 inactive | HEK293 MPD ctr-1 inactive | TRPC6 block conf 55.3% | TRPC6 act conf inactive
O=C1c2cccc3cccc(c23)C(=O)N1CC1CCN(CC(O)COCc2ccc3c(c2)OCO3)CC1 (stereo unspecified)	TRPC6 inhibitor -7.3 | TRPC4 spec 2 19% | TRPC4 spec -28% | HEK293 MPD ctr 2-1 33% | HEK293 MPD ctr-1 -323% | TRPC6 block conf 83% | TRPC6 act conf inactive
COc1ccc(Cl)cc1N/C(N)=N/c1nc(C)cc(C)n1	TRPC4 block -7, TRPC6 inhibitor -5.6 | HEK293 MPD ctr-2 inactive | HEK293 MPD ctr 2-2 inactive | TRPC4 ctr mod -10% | TRPC4 ctr inh 2 inactive | TRPC6 block conf inactive | TRPC6 act conf inactive
CC1CCC(C(C)C)C(OC(=O)Cn2c(-c3ccccc3)[n+](C)c3ccccc32)C1 (stereo unspecified)	TRPC6 inhibitor -5.6!, TRPC6 act 12 | HEK293 MPD ctr-2 506% | HEK293 MPD ctr 2-2 inactive | TRPC4 ctr mod 110% | TRPC4 ctr inh 2 60% | TRPC6 block conf 63% | TRPC6 act conf 176%
Cc1ccc2nc(C)cc(Nc3ccc([N+](=O)[O-])cc3)c2c1	none
Cc1cc2c(s1)Nc1ccccc1N=C2N1CCN(C)CC1	TRPC6 inhibitor -6.04 | HEK293 MPD ctr-2 inactive | HEK293 MPD ctr 2-2 inactive | TRPC4 ctr mod inactive | TRPC4 ctr inh 2 inactive | TRPC6 block conf 58.5% | TRPC6 act conf inactive
N#Cc1cc2sc3nnc(-c4ccncc4)n3c2cc1C#N	TRPC6 inhibitor -8.18 | HEK293 MPD ctr-2 -367.5% | HEK293 MPD ctr 2-2 85.5% | TRPC4 ctr mod -68.5% | TRPC4 ctr inh 2 82.5% | TRPC6 block conf 47.0% | TRPC6 act conf inactive
Cc1ccccc1CSCCNC(=O)COc1ccc(Cl)cc1	none
COc1cccc2oc3ccc(C#CC4(N)CCCCC4)cc3c(=O)c12	TRPC6 inhibitor -10.8 | TRPC4 spec 2 68.5% | TRPC4 spec inactive | HEK293 MPD ctr 2-1 237.0% | HEK293 MPD ctr-1 inactive | TRPC6 block conf inactive | TRPC6 act conf inactive
CCN1CCCC1CNC(=O)c1ccc(Sc2ccccc2Cl)c([N+](=O)[O-])c1 (stereo unspecified)	TRPC6 inhibitor -7.1 | HEK293 MPD ctr-2 inactive | HEK293 MPD ctr 2-2 inactive | TRPC4 ctr mod inactive | TRPC4 ctr inh 2 44% | TRPC6 block conf 42% | TRPC6 act conf inactive
Cc1nnc(SCC(=O)Nc2ccccc2)[nH]c1=O	none
COc1ccc(-c2csc(NC(=O)CCS(=O)(=O)c3ccccc3)n2)c(OC)c1	none
CC/C(=C\c1oc2cc3ccccc3cc2[n+]1CC)Nc1ccccc1	TRPC6 inhibitor -5.1 | HEK293 MPD ctr-2 inactive | HEK293 MPD ctr 2-2 inactive | TRPC4 ctr mod inactive | TRPC4 ctr inh 2 79.5% | TRPC6 block conf 59.0% | TRPC6 act conf inactive
CCOC(=O)c1ccc(NC(=S)N(CCCN2CCCCCC2)Cc2ccco2)cc1	TRPC6 inhibitor -5.7 | HEK293 MPD ctr-2 inactive | HEK293 MPD ctr 2-2 inactive | TRPC4 ctr mod inactive | TRPC4 ctr inh 2 77% | TRPC6 block conf 56% | TRPC6 act conf inactive
CC[n+]1c(/C=C/Nc2ccccc2)oc2ccc(OC)cc21	TRPC4 block -7, TRPC6 inhibitor -5.5 | HEK293 MPD ctr-2 -74% | HEK293 MPD ctr 2-2 inactive | TRPC4 ctr mod -24% | TRPC4 ctr inh 2 inactive | TRPC6 block conf 46% | TRPC6 act conf inactive
CCOC(=O)SC1=N/C(=C\c2ccc(N(C)C)cc2)C(=O)S1	TRPC6 inhibitor -5.99, TRPC6 act 11.7 | HEK293 MPD ctr-2 inactive | HEK293 MPD ctr 2-2 inactive | TRPC4 ctr mod 12.5% | TRPC4 ctr inh 2 inactive | TRPC6 block conf inactive | TRPC6 act conf inactive
COc1ccc(C(=O)CSc2ccccc2C(=O)O)cc1	none
CC(C)(C)NS(=O)(=O)c1ccc(CCC(=O)N2CCCC2)cc1	none
Cc1cc(C)c(C)c(C(=O)C2OC(=O)C(C)(C)C(=O)C2(C)C)c1C (stereo unspecified)	none
c1ccc(-c2cncn2-c2ccccc2)cc1	none

Assay outcomes deposited in PubChem BioAssay by Johns Hopkins Ion Channel Center.
